From PubChem BioAssay AID504417 (Johns Hopkins Ion Channel Center, 2011)
The source made the active and inactive calls.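 The calls were made as follows: active = potentiation or inhibition of the KCNQ1 potassium channel at any tested concentration, with a dose response curve obtained; inactive = no effect at any concentration, or no dose response.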

Molecular target: Potassium voltage-gated channel subfamily KQT member 1 (Homo sapiens) (UniProt P51787)
Assay: KCNQ1 thallium flux concentration-response – KCNQ1-expressing cells, selectivity assay for KCNQ2 activator project, dose response (AID 504417)
Conditions: FluxOR thallium flux fluorescence; series mostly up to 30 µM
Outline: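 Controls – stimulated vehicle wells and unstimulated blank wells · Assay system – CHO cells expressing the KCNQ1 potassium channel · Measured by – kinetic FluxOR Tl+ flux fluorescence · Schedule – dye load 90 min, compound 20 min, room temperature · Measure – fluorescence change (max minus min) over baseline, normalized to vehicle and blank controls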

Sequence of Potassium voltage-gated channel subfamily KQT member 1 (Homo sapiens) (P51787 whole entry, looked up): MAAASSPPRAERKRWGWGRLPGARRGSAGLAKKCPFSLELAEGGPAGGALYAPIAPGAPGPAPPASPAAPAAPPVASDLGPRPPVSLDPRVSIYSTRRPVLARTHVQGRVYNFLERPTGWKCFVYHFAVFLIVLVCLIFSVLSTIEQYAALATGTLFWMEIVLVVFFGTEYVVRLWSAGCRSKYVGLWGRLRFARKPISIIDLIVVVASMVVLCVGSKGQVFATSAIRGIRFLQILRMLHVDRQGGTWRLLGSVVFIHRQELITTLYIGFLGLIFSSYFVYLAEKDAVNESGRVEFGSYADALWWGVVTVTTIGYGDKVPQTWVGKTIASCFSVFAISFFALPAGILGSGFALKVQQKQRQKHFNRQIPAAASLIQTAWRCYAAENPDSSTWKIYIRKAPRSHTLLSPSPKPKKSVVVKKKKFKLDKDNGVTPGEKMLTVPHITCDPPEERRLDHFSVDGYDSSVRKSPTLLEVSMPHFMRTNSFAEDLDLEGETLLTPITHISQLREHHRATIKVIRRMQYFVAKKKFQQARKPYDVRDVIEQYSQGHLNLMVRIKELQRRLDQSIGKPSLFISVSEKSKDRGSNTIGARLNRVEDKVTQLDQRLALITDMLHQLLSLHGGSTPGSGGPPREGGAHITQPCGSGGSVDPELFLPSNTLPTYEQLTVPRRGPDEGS

outcome, inactive:
Cc1cccc(C)c1NC(=O)C1CC2CCC1C2 (stereo not given)
Cc1cc(C)c(NC(=O)C2CC3CCC2C3)c(C)c1 (stereo not given)
CCCCC(=O)Nc1c(C)cc(C)cc1Cl
Cc1cc(C)c(NC(=O)CC(C)(C)C)c(Cl)c1
Cc1ccc(C)c(NC(=O)C2CC3CCC2C3)c1 (stereo not given)
